The source made the active and inactive calls. The rule behind the calls is not given here.
Assays:
[1] = molecular target: T1, Aldehyde dehydrogenase, dimeric NADP-preferring (Homo sapiens) (UniProt P30838); experiment: Inhibition of ALDH3 in human DU145 cells at 7.5 uM after 3 days; format: cell-based; conditions: DU-145
T1 sequence (whole entry): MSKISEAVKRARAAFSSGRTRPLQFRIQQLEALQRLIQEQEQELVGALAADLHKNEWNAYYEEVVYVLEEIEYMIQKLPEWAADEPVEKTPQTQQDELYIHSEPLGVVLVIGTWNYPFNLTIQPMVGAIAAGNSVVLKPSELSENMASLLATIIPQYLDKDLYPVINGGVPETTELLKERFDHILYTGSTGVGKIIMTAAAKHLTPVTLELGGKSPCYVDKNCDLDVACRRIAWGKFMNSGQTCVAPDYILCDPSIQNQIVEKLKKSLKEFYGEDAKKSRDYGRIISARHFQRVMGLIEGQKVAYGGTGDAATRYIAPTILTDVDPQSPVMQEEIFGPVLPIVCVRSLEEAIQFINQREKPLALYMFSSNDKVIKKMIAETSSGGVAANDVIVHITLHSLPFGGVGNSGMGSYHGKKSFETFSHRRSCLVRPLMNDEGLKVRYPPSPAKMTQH
Outline: (§1)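 DU145 treated for 3 days, trypsinised, washed in PBS and lysed in 60 mM sodium phosphate pH 7 with 1% Triton X-100 and 1 mM EDTA, 30 min at 4 °C; lysate spun at 48,000g for 30 min. ALDH1: supernatant in phosphate pH 8.5, 1 mM EDTA, 100 mM KCl, 2.35 mM NAD, propanal substrate. ALDH3: 5 mM benzaldehyde, 2.5 mM NADP, 1 mM pyrazole. Two experiments in duplicate.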

[2] = Growth inhibition of HPEN cells at 5 uM after 3 days; format: cell-based; conditions: human
Outline: (§2)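 Cells seeded at 1 × 10⁵ per well in 24-well plates; compound added 4 h post-seeding and left for 3 days. Growth inhibition measured as protein content relative to control. HPENC values are means of three experiments in duplicate; DU145 values are means of five experiments in duplicate.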

[3] = Reversal of growth inhibition in HPEN cells assessed as increase in cell number at 10 uM on day 3 replaced with fresh medium without drug and measured after 8 days; format: cell-based; conditions: human, 192 h
Outline: (§3)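 Cells were treated for 3 days. The medium was then aspirated, the sheet washed with PBS and fresh drug-free medium added, followed by 5 more days of culture. Growth measured on day 8 as adherent-cell protein and expressed relative to the day-3 protein content of parallel wells. Two experiments in duplicate.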

[4] = system: DU-145; experiment: Growth inhibition of human DU145 cells at 10 uM after 3 days; format: functional; conditions: DU-145, 72 h; outline: as §2
[5] = Growth inhibition of human androgen-resistant ME cells after 3 days; format: functional; conditions: 72 h
Outline: (§4)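 MOP (androgen-sensitive, LNCaP grown long-term in steroid-deprived medium) and ME (from regrown MOP xenografts under androgen) in RPMI 1640 with 5% charcoal-treated FCS. Seeded 1 × 10⁵ cells per well in 24-well plates, compound added at 4 h, cell count by Coulter counter after 3 days. IC50 is the mean of three experiments.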

[6] = system: DU-145; experiment: Growth inhibition of human DU145 cells at 2 uM after 3 days; format: functional; conditions: DU-145, 72 h; outline: as §2
[7] = system: DU-145; experiment: Reversal of growth inhibition in human DU145 cells assessed as increase in cell number at 10 uM on day 3 replaced with fresh medium without drug and measured after 8 days; format: functional; outline: as §3
[8] = Growth inhibition of human androgen-sensitive MOP cells after 3 days; format: functional; conditions: 72 h; outline: as §4
[9] = system: DU-145; experiment: Decrease in redox potential in human DU145 cells at 10 uM after 3 days by flow cytometry; format: functional, cell-based
[10] = Growth inhibition of rat JM2 cells; format: functional, cell-based
[11] = system: DU-145; experiment: Growth inhibition of human DU145 cells at 5 uM after 3 days; format: functional; conditions: DU-145, 72 h; outline: as §2
[12] = molecular target: T2, Aldehyde dehydrogenase 1A1 (Homo sapiens) (UniProt P00352); experiment: Inhibition of ALDH1 in human DU145 cells at 7.5 uM after 3 days; format: cell-based; conditions: DU-145; outline: as §1
T2 sequence (whole entry): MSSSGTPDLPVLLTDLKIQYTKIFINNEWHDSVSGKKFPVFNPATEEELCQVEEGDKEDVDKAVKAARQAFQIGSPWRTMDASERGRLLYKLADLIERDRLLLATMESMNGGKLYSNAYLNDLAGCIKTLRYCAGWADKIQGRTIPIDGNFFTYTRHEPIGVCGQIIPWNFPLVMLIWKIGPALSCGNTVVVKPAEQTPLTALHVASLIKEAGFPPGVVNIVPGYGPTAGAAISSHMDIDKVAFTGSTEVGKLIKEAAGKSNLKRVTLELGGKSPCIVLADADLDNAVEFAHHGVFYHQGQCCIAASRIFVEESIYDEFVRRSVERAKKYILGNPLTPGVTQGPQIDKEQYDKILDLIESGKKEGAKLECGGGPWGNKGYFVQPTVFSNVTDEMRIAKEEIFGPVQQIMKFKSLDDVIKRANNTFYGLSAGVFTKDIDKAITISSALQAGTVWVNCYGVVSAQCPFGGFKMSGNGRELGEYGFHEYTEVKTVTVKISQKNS

[13] = system: MRC5; experiment: Growth inhibition of human MRC5 cells; format: cell-based
[14] = system: DU-145; experiment: Reversal of growth inhibition in human DU145 cells assessed as increase in cell number at 10 uM after 8 days; format: functional
Outline: (§5)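 Cells seeded in six wells and treated from 4 h after seeding. Two wells were left in the original drug-containing medium for a further 5 days. Growth measured on day 8 as protein content of adherent cells and expressed as the day 8/day 3 ratio. EtOH vehicle controls were handled identically. Two experiments in duplicate.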

[15] = molecular target: T2, Aldehyde dehydrogenase 1A1 (Homo sapiens); experiment: Inhibition of ALDH1 in human DU145 cells at 5 uM after 3 days; format: cell-based; conditions: DU-145; outline: as §1
[16] = molecular target: T2, Aldehyde dehydrogenase 1A1 (Homo sapiens); experiment: Inhibition of ALDH1 in human DU145 cells at 2.5 uM after 3 days; format: cell-based; conditions: DU-145; outline: as §1
[17] = system: DU-145; experiment: Induction of apoptosis in human DU145 cells assessed as apoptotic cells in flow cytometry region H3 at 10 uM after 3 days by flow cytometry
[18] = molecular target: T1, Aldehyde dehydrogenase, dimeric NADP-preferring (Homo sapiens); experiment: Inhibition of ALDH3 in human DU145 cells at 5 uM after 3 days; format: cell-based; conditions: DU-145; outline: as §1
[19] = Growth inhibition of HPEN cells administered after 3 days; format: cell-based; conditions: Homo sapiens, 72 h
Outline: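 HPENC in PrEGM with supplement and 10% FCS; 1 × 10⁵ cells per well in 24-well plates, compound added 4 h after seeding once adhered. After 3 days, growth read as protein content. IC50 is the mean of three experiments.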

[20] = Growth inhibition of HPEN cells at 2 uM after 3 days; format: cell-based; conditions: human; outline: as §2
[21] = system: DU-145; experiment: Growth inhibition of human DU145 cells administered after 3 days; format: functional, cell-based; conditions: DU-145, 72 h
Outline: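 DU145 in RPMI 1640 with 10% FCS; 1 × 10⁵ cells per well in 24-well plates, compound added 4 h after seeding. After 3 days the adherent sheet was washed twice with PBS and harvested in 0.14 M NaOH, and protein content measured. IC50 is the mean of three experiments.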

[22] = molecular target: T1, Aldehyde dehydrogenase, dimeric NADP-preferring (Homo sapiens); experiment: Inhibition of ALDH3 in human DU145 cells at 2.5 uM after 3 days; format: cell-based; conditions: DU-145; outline: as §1
[23] = system: DU-145; experiment: Increase in superoxide anion level in human DU145 cells at 10 uM after 3 days by flow cytometry; format: functional, cell-based
[24] = Reversal of growth inhibition in HPEN cells assessed as increase in cell number at 10 uM after 8 days; format: cell-based; conditions: human, 192 h; outline: as §5
[25] = system: DU-145; experiment: Induction of apoptosis in human DU145 cells assessed as apoptotic cells in flow cytometry region H1 at 10 uM after 3 days by flow cytometry
[26] = Growth inhibition of HPEN cells at 10 uM after 3 days; format: cell-based; conditions: human; outline: as §2
[27] = system: RH7777; experiment: Growth inhibition of RH7777 cells; format: functional, cell-based; conditions: Rattus norvegicus
[28] = molecular target: T3, Aldehyde dehydrogenase 1, mitochondrial (Saccharomyces cerevisiae) (UniProt P22281); experiment: Inhibition of yeast ALDH1 at 600 uM
T3 sequence (whole entry): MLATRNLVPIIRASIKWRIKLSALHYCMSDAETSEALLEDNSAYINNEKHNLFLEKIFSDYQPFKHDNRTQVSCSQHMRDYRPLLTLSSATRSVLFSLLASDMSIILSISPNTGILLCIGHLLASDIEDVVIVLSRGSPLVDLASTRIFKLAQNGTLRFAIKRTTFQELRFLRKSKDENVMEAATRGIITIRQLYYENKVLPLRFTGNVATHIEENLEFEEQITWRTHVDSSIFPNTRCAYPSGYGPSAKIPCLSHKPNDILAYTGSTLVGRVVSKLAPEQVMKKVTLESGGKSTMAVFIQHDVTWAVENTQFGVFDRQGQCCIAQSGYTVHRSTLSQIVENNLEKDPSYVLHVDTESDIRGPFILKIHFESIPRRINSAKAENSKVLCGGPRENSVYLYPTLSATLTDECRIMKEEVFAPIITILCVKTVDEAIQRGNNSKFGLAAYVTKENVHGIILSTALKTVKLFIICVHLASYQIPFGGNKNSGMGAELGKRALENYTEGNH

[29] = system: BaF3; experiment: Induction of apoptosis in mouse BAF3 cells overexpressing bcl2; format: functional, cell-based
[30] = Reversal of growth inhibition in HPEN cells assessed as increase in cell number at 15 uM after 8 days; format: cell-based; conditions: human, 192 h; outline: as §5
[31] = Reversal of growth inhibition in HPEN cells assessed as increase in cell number at 15 uM on day 3 replaced with fresh medium without drug and measured after 8 days; format: cell-based; conditions: human, 192 h; outline: as §3
[32] = system: DU-145; experiment: Growth inhibition of human DU145 cells at 15 uM after 3 days; format: functional; conditions: DU-145, 72 h
Outline: (§6)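 Vehicle controls received 0.5% EtOH. Cells seeded at 1 × 10⁵ per well, compound added at 4 h. Growth inhibition measured by protein content at day 3; two experiments, each in duplicate.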

[33] = system: DU-145; experiment: Reversal of growth inhibition in human DU145 cells assessed as increase in cell number at 15 uM after 8 days; format: functional; outline: as §5
[34] = Growth inhibition of HPEN cells at 15 uM after 3 days; format: cell-based; conditions: human; outline: as §6
[35] = system: DU-145; experiment: Reversal of growth inhibition in human DU145 cells assessed as increase in cell number at 15 uM on day 3 replaced with fresh medium without drug and measured after 8 days; format: functional; outline: as §3

| SMILES | inhibition [1] [%] | inhibition at 72 h, 5 µM [2] [%] | Activity [3] | inhibition at 10 µM [4] [%] | IC50 [5] [µM] | inhibition at 2 µM [6] [%] | Activity [7] | IC50 [8] [µM] | inhibition at 5 µM [11] [%] | inhibition [12] [%] | IC50 [13] [µM] | Activity [14] | inhibition [15] [%] | inhibition [16] [%] | inhibition [18] [%] | IC50 [19] [µM] | inhibition at 72 h, 2 µM [20] [%] | IC50 [21] [µM] | inhibition [22] [%] | Activity [24] | also measured |
| --- | --- | --- | --- | --- | --- | --- | --- | --- | --- | --- | --- | --- | --- | --- | --- | --- | --- | --- | --- | --- | --- |
| CSC(=O)C#CC(C)(C)N(C)C | 100 | 23 | 2.8 | 78 | 3 | 6 | 2.7 | 3 | 34 | 78 | 8 | 2.5 | 40 | 15 | 62 | 9.7 | 6 | 7.2 | 40 | 0.9 | Activity [9]: Active; IC50 [10]: 10 µM; Activity [17]: Active; Activity [23]: Active; Activity [25]: Active; inhibition at 72 h, 10 µM [26]: 60%; IC50 [27]: 10 µM |
| CSC(=O)C#CC(C)(C)N1CCOCC1 | 78 | 6 | 1.6 | 70 | 10 | 0 | 2.6 | 10 | 8 | 32 | 29 | 3 | 20 | 3 | 60 | > 10 | 3 | 9.3 | 40 | 0.4 | inhibition [28]: 15%; IC50 [29]: 12 µM; Activity [30]: 1.4; Activity [31]: 2.6; inhibition at 15 µM [32]: 88%; Activity [33]: 1.9; inhibition at 72 h, 15 µM [34]: 37%; Activity [35]: 1.6; inhibition at 72 h, 10 µM [26]: 11% |
| CSC(=O)C#CC(C)(C)[N+](C)(C)C |  |  |  |  |  |  |  |  |  |  |  |  |  |  |  | 590 |  | > 600 |  |  |  |
| CSC(C#CC(C)(C)N1CCOCC1)=[N+](C)C |  |  |  |  |  |  |  |  |  |  |  |  |  |  |  |  |  | > 100 |  |  |  |

— ChEMBL document CHEMBL1156669, “Aldehyde dehydrogenase inhibitors: alpha,beta-acetylenic N-substituted aminothiolesters are reversible growth inhibitors of normal epithelial but irreversible apoptogens for cancer epithelial cells from human prostate in culture” (Eur J Med Chem, 2008)
